RORa inhibitor: RORA (human) inhibition | P35398 | CHO-K1 Gal4-RORA LBD luciferase reporter, luminescence | inhibition, % at 10 µM | actives 0.43% (n = 65,000) | AID 561;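 active means inhibition above the mean of all tested compounds plus 3 SD, cut at about 52% in these data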;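 further: 0% = RORA-transfected cells with DMSO and 100% = mock-transfected cells lacking RORA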
Target sequence (P35398 whole entry, looked up, the tested form may be a part): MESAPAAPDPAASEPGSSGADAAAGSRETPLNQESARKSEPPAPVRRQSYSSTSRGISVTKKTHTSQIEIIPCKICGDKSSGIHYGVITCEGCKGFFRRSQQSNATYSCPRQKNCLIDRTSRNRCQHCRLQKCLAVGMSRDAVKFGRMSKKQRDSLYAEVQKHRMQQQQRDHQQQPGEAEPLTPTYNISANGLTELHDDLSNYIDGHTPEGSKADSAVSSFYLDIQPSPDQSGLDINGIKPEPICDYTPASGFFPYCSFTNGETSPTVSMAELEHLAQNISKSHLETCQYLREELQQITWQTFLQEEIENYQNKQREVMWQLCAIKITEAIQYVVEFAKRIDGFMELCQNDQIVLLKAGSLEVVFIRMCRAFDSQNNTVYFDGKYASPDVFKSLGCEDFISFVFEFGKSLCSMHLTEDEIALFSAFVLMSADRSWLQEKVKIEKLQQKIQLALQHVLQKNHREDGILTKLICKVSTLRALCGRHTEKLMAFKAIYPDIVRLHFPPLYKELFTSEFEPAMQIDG
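Test system: CHO-K1 cells with Gal4-hRORA LBD fusion and pG5-luc reporter | Timing: 20 h compound treatment, 37 °C | Detection: Luminescence from basal luciferase reporter expression | Read-out basis: % inhibition of basal luciferase versus +RORA/-RORA DMSO controls | Repeats: One measurement per compound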
The depositor's hits bear a star. The sample as a whole holds a higher share of hits than the screen did.

SMILES | RORa inhibitor
Cc1cccc(-n2ncc3c(N(CCO)CCO)ncnc32)c1 | -68
O=C(O)c1cccc(N2CCCC2)c1 | 3
COc1ccc(-n2c(C)nc3c(cnn3-c3ccc(C)c(C)c3)c2=O)cc1 | -65
CS(=O)(=O)N(CC(=O)NCC1CCCO1)c1ccc(F)c(Cl)c1 (centres undefined) | 6
C=CCOc1ccc(C2c3c(oc4ccccc4c3=O)C(=O)N2c2ccccn2)cc1OCC (centres undefined) | -10
Cc1oc(-c2cccc(Cl)c2)nc1CN1CCC(C(=O)NCCCN2CCCC2=O)CC1 | -2
CC1=C(C#N)C(=O)OC(C)(C)C1 | -25
COc1ccc(-c2noc(CCCC(=O)O)n2)cc1 | 68*
Cc1cc(NC(=O)c2cc3n(n2)C(C(F)(F)F)CC(c2ccco2)N3)no1 (centres undefined) | 11
Cc1noc(/C=C/N(C)C)c1S(=O)(=O)N1CCc2ccccc21 | 3
Cc1cc(NC(=O)CCCOc2ccc(Cl)cc2Cl)no1 | 6
COC(=O)[C@@H](NC(=O)NCc1ccco1)C(C)C | -7
Cc1c(C(=O)Nc2ccccc2)sc2nc(-c3ccccc3)cn12 | -58
COc1ccc2cc(C3(C)NC(=O)N(CC(=O)NCc4ccco4)C3=O)ccc2c1 (centres undefined) | -1
Cn1c(=O)c2nc(Cl)n(Cc3ccc(Cl)cc3Cl)c2n(C)c1=O | 1
CC(=O)c1ccc(N2CCN(C(=O)c3ccc(OCc4c(C)noc4C)cc3)CC2)cc1 | 9
CCOc1cccc(-c2nnc3n2N=C(c2cc(OC)ccc2OC)CS3)c1 | -61
CCOCCCNCC(=O)N1CCN(S(=O)(=O)c2ccc(C)cc2)CC1 | 24
Cc1cc(Br)c(S(=O)(=O)n2nnc3ccccc32)cc1C | 6
Cc1cc(N)c(NC2=CC(=O)CC(C)(C)C2)cc1C | -70
FC(F)(F)C1CC(c2cccs2)Nc2ncnn21 (centres undefined) | 5
CCOc1ccc(-c2cc(CCCC(=O)NCc3ccco3)no2)cc1 | 58*
CCN(CC)c1ccc2cc(NC(=O)CCC(=O)O)c(=O)oc2c1 | 66*
O=C(CSCc1cccc(F)c1)N1CCN(c2ccccc2)CC1 | -53
c1ccc(-c2noc(-c3ccc4c(c3)OCO4)n2)nc1 | 78*
SMILES | RORa inhibitor
CNc1nc(C)nc(-c2ccccc2O)n1 | -14
COc1ccc(OC)c(N(CC(=O)NCCSc2ccccc2)S(C)(=O)=O)c1 | 0
Cc1nccn1CCCN1C(=O)OC2(CCCCC2)C1(C)O (centres undefined) | -9
COC(=O)c1cccc(-n2nnnc2SCC(=O)Nc2cc(C)on2)c1 | 21
O=C(OCCCN1CCCC1)C1(c2ccccc2)CCCC1 | 5
Cc1cc(C)c(NC(=O)Cn2c(=O)n(Cc3ccco3)c(=O)c3ccccc32)c(C)c1 | 10
COc1ccc(CC(CC(=O)O)C(=O)Nc2ccccc2)cc1 (centres undefined) | -3
Cn1c(NCc2ccccc2)nc2c1c(=O)n(Cc1ccc(Br)cc1)c(=O)n2C | 7
NC(=O)C1(N2CCCCC2)CCN(C(=O)Nc2ccccc2C(F)(F)F)CC1 | -1
C/C(O)=c1/ccc2cccc3nc(C)nc1c23 | 3
CCOc1ccc(NC(=O)c2ccccc2OC)cc1 | -49
COc1ccc(CN(CC(=O)NCC2CCCO2)C(=O)CCC(=O)Nc2cc(C)ccn2)cc1 (centres undefined) | -9
CCOc1ccc(-c2cc(C(=O)NCCCN3CCN(CC)CC3)c3ccccc3n2)cc1 | -32
COc1ccc(-c2cn3c(C)c(C(=O)NC(C)(C)C)sc3n2)cc1 | -56
COc1cccc(-c2nnc3n2N=C(C(C)(C)C)CS3)c1 | 62*
CCCS(=O)(=O)c1nnnn1-c1cccc(OC)c1 | 82*
CCOC(=O)c1[nH]c(C)c(C(=O)Nc2cccc(Cl)c2C)c1C | -64
Cc1ccc(-n2ncc3c2ncn2c(C)nnc32)cc1C | -60
CCOC(=O)c1c(C)n(CC(COC(C)=O)OC(C)=O)c2ccc(OC(C)=O)cc12 (centres undefined) | 20
Cn1c(=O)c2c(nc(N3CCCCC3)n2CCSc2nc3ccccc3s2)n(C)c1=O | 0
CN1CCN(c2cc(=O)n(C3CCCCC3)c(=O)[nH]2)CC1 | 5
CCOC(=O)C1=C2N(C)c3ccccc3N2CCC1=O | 2
O=C(Nc1ccc2c(c1)OCO2)c1cc(C2CC2)on1 | -60
O=C(NCc1cccs1)C1CC(=O)N(c2ccc(F)cc2)C1 (centres undefined) | -20
COc1cc(-c2nnc(COc3ccc4ccccc4c3)o2)cc(OC)c1OC | 11
SMILES | RORa inhibitor
Cc1cc(C)n(C(=O)CNC(=O)c2ccc3c(c2)OCCO3)n1 | -5
CSc1ccc(/C=N/n2nnnc2N)cc1 | -51
COc1ccc2c(c1)sc1nc(-c3ccccc3)cn12 | 92*
CCOc1cccc(OCCCCn2ccnc2)c1 | 8
CN(CC(=O)Nc1nccs1)S(=O)(=O)c1ccc(F)cc1 | -6
O=C(CN(CCO)c1ccccc1)NC12CC3CC(CC(C3)C1)C2 | 24
O=c1[nH]c(CN2CCN(Cc3ccc4c(c3)OCO4)CC2)nc2sc3c(c12)CCC3 | 9
CCCCC(=O)Nc1ccc(N2CCN(C(=O)CC)CC2)cc1 | 10
CCOC(=O)c1cnc(=O)[nH]c1C | 3
CCOC(=O)c1oc2ccccc2c1NC(=O)c1cc(OC)cc(OC)c1 | 25
COc1ccc2nc(NC(=O)c3cccc(OCc4c(C)noc4C)c3)sc2c1 | -86
Cc1cccc(N2CC(C(=O)Nc3ccc4c(c3)OCO4)CC2=O)c1C (centres undefined) | 26
COC(=O)c1cc2c(s1)CS(=O)C2 (centres undefined) | 4
O=C(Nc1ccc(-c2noc(CCc3ccccc3)n2)cc1)c1ccco1 | -72
CS(=O)c1nc(-c2ccc(Br)cc2)cc(-c2ccccc2)c1C#N (centres undefined) | 58*
CCNc1nc(N)c(C(=O)c2ccc(Cl)s2)s1 | -50
COc1ccc2nc(N3CCCCC3)c(C#N)cc2c1 | -31
CCC(C(=O)Nc1ccccc1OC)n1c(C(=O)OC)cc2ccsc21 (centres undefined) | 5
COc1ccc(S(=O)(=O)N2Cc3ccccc3CC2C(=O)Nc2ccc(O)cc2)cc1OC (centres undefined) | -31
CCOC(=O)C1CCCN(c2c(NCCCN3CCCC(C)C3)c(=O)c2=O)C1 (centres undefined) | 8
COC(=O)c1ccc(-c2nc(-c3cccs3)no2)cc1 | 52*
Cc1ccccc1NC(=O)N1CCCC(c2nc(-c3ccc(C(C)C)cc3)no2)C1 (centres undefined) | 54*
N#CC(C#N)=c1ccc2c(c1)NC1(CCCCC1)N=2 | 58*
CCCCNC(=O)c1cc(-c2ccc(F)cc2)on1 | -73
Cc1ccc(-c2nc(CS(=O)(=O)CC(=O)N3CC(C)CC(C)C3)c(C)o2)cc1 (centres undefined) | 1
SMILES | RORa inhibitor
O=C(NCc1cccnc1)C1CCN(S(=O)(=O)N2CCOCC2)CC1 | 1
CCOc1ccc(-c2nnc3ccc(SCc4ccc(C(=O)OC)o4)nn23)cc1 | -5
CCc1cc2c3c(c(=O)oc2cc1O)CCCC3 | 0
COc1ccc(Nc2nc(N3CCCC3)c3ccccc3n2)cc1 | 10
COc1ccc(C(=O)Nc2ccc(C)cn2)c(OC)c1 | 78*
CCCN(Cc1ccccc1)S(=O)(=O)c1ccc(N2C(=O)CCC2=O)cc1 | -7
COc1cc2ccccc2cc1C(=O)Nc1cccnc1 | -77
Cc1ccc(-c2nc(-c3ccccc3)no2)c(Cl)c1 | 57*
c1ccc(-c2noc(-c3ccc4ccccc4c3)n2)nc1 | 92*
